# How the values were obtained:
# Mus musculus [1] = species: Mus musculus; test: Evaluation of neurologic deficit by rotarod procedure in mice; assay type: functional
# How it was run: (§1)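 Male Carworth Farms number-one mice were dosed ip (30% PEG 400 vehicle) and placed on a 1-in. knurled plastic rod rotating at 6 rpm. Neurotoxicity meant failure to stay on the rod for 1 min. TD50 was determined graphically.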
# Mus musculus [2] = test: Anticonvulsant activity against scMet (subcutaneous metrazole) induced seizure in mice at 4 hr; + = Activity at 600 mg/kg.; assay type: functional, organism-based; set-up: dose 600 mg/kg
# Mus musculus [3] = test: Evaluated for toxicity by using rotarod test at in mice 30 min; + = Activity at 600 mg/kg.; assay type: organism-based; set-up: dose 600 mg/kg; conditions: in vivo, 0.5 h
# How it was run: (§2)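 Neurotoxicity in male Carworth Farms number-one mice dosed ip in 30% PEG 400 at 30, 100, 300 and sometimes 600 mg/kg, tested 30 min or 4 h later. Mice placed on a 1-in. knurled rod rotating at 6 rpm; toxicity means failure to stay on the rod for 1 min. Scored by the lowest toxic dose; footnotes record loss of righting reflex or lethality.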
# Mus musculus [4] = test: Evaluated for toxicity by using rotarod test in mice at 4 hr; + = Activity at 600 mg/kg.; assay type: organism-based; set-up: dose 600 mg/kg; conditions: in vivo; how it was run: as §2
# Mus musculus [5] = test: Anticonvulsant activity against MES (maximal electroshock) induced seizure in mice at 4 hr; ++ = Activity at 300 mg/kg.; assay type: functional, organism-based; set-up: dose 300 mg/kg
# How it was run: (§3)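 Male Carworth Farms number-one mice received the compound ip in 30% polyethylene glycol 400. Doses were 30, 100 and 300 mg/kg, with 600 mg/kg in some cases. Maximal electroshock seizure protection was scored at 30 min and 4 h after dosing. Activity is coded by the lowest effective dose.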
# Mus musculus [6] = test: Anticonvulsant activity against scMet (subcutaneous metrazole) induced seizure in mice at 30 min; ++ = Activity at 300 mg/kg.; assay type: functional, organism-based; set-up: dose 300 mg/kg
# Mus musculus [7] = test: Anticonvulsant activity against MES (maximal electroshock) induced seizure in mice at 30 min; ++ = Activity at 300 mg/kg.; assay type: functional, organism-based; set-up: dose 300 mg/kg; how it was run: as §3
# Mus musculus [8] = test: Evaluated for toxicity by using rotarod test at in mice 30 min; ++ indicates activity at 300 mg/kg.; assay type: organism-based; set-up: dose 300 mg/kg; conditions: in vivo, 0.5 h; how it was run: as §2
# Mus musculus [9] = test: Anticonvulsant activity against MES (maximal electroshock) induced seizure in mice at 4 hr; Activity at 300 mg/kg.; assay type: functional, organism-based; set-up: dose 300 mg/kg; how it was run: as §3
# Mus musculus [10] = test: Anticonvulsant activity against MES (maximal electroshock) induced seizure in mice at 30 min; + indicates activity at 600 mg/kg.; assay type: functional, organism-based; set-up: dose 600 mg/kg
# How it was run: (§4)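 Male Carworth Farms number-one mice; compounds in 30% polyethylene glycol 400, given ip at 30, 100 and 300 mg/kg, some also at 600 mg/kg. Maximal electroshock challenge at 30 min or 4 h after dosing. Scored by the lowest dose giving protection (++++ 30, +++ 100, ++ 300, + 600 mg/kg; - none at 600).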
# Mus musculus [11] = test: Evaluated for toxicity by using rotarod test in mice at 4 hr; ++ indicates activity at 300 mg/kg.; assay type: organism-based; set-up: dose 300 mg/kg; conditions: in vivo; how it was run: as §2
# Mus musculus [12] = test: Anticonvulsant activity against scMet (subcutaneous metrazole) induced seizure in mice at 30 min; ++ indicates activity at 300 mg/kg.; assay type: functional, organism-based; set-up: dose 300 mg/kg
# Mus musculus [13] = test: Anticonvulsant activity against scMet (subcutaneous metrazole) induced seizure in mice at 4 hr; ++ indicates activity at 300 mg/kg.; assay type: functional, organism-based; set-up: dose 300 mg/kg
# [14] = Protective index (PI) which is defined as the ratio of TD50 to the ED50 (ScMet).; assay type: functional
# How it was run: (§5)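 Both values come from ip dosing in 30% PEG 400 to male Carworth Farms number-one mice and were derived by the graphical method.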
# Mus musculus [15] = test: Anticonvulsant activity against MES (maximal electroshock) induced seizure in mice at 4 hr; +++ = Activity at 100 mg/kg.; assay type: functional, organism-based; set-up: dose 100 mg/kg; how it was run: as §3
# Mus musculus [16] = test: Evaluated for toxicity by using rotarod test in mice at 4 hr; + indicates activity at 600 mg/kg.; assay type: organism-based; set-up: dose 600 mg/kg; conditions: in vivo; how it was run: as §2
# Mus musculus [17] = test: Anticonvulsant activity against scMet (subcutaneous metrazole) induced seizure in mice at 30 min; +++ = Activity at 100 mg/kg.; assay type: functional, organism-based; set-up: dose 100 mg/kg
# Mus musculus [18] = test: Anticonvulsant activity against MES (maximal electroshock) induced seizure in mice at 30 min; +++ = Activity at 100 mg/kg.; assay type: functional, organism-based; set-up: dose 100 mg/kg; how it was run: as §3
# [19] = Protective index (PI) which is defined as the ratio of TD50 to the ED50 (MES).; assay type: functional; how it was run: as §5
# Mus musculus [20] = test: Anticonvulsant activity against scMet (subcutaneous metrazole) induced seizure in mice at 4 hr; - indicates no activity at 600 mg/kg.; assay type: functional, organism-based; set-up: dose 600 mg/kg
# How it was run: (§6)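 Male Carworth Farms number-one mice dosed ip (30% PEG 400) at 30, 100, 300 and in some cases 600 mg/kg. Pentylenetetrazole 85 mg/kg given sc as a 0.5% solution in the posterior midline, at 30 min or 4 h. Protection means no clonic spasm of at least 5 s within 30 min. Scored by the lowest protective dose.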
# [21] = Evaluation of neurologic deficit by rotarod procedure in mice.; assay type: ADME, organism-based; conditions: mouse, in vivo; how it was run: as §1
# Mus musculus [22] = test: Evaluated for toxicity by using rotarod test in mice at 4 hr; - = No activity at 600 mg/kg.; assay type: organism-based; set-up: dose 600 mg/kg; conditions: in vivo; how it was run: as §2
# Mus musculus [23] = test: Anticonvulsant activity against scMet (subcutaneous metrazole) induced seizure at dose 600 mg/kg in mice at 4 hr; - = No activity at 600 mg/kg.; assay type: functional, organism-based
# Mus musculus [24] = test: Evaluated for toxicity by using rotarod test at dose 600 mg/kg in mice 30 min; - = No activity at 600 mg/kg.; assay type: organism-based; conditions: in vivo, 0.5 h; how it was run: as §2
# Mus musculus [25] = test: Anticonvulsant activity against scMet (subcutaneous metrazole) induced seizure at dose 300 mg/kg in mice at 30 min; ++ = Activity at 300 mg/kg.; assay type: functional, organism-based
# Mus musculus [26] = test: Anticonvulsant activity against MES (maximal electroshock) induced seizure at dose 600 mg/kg in mice at 30 min; - = No activity at 600 mg/kg.; assay type: functional, organism-based; how it was run: as §3
# Mus musculus [27] = test: Anticonvulsant activity against MES (maximal electroshock) induced seizure at dose 600 mg/kg in mice at 4 hr; - = No activity at 600 mg/kg.; assay type: functional, organism-based; how it was run: as §3
# Mus musculus [28] = test: Evaluated for toxicity by using rotarod test in mice at 4 hr; - indicates no activity at 600 mg/kg.; assay type: organism-based; set-up: dose 600 mg/kg; conditions: in vivo; how it was run: as §2
# Mus musculus [29] = test: Evaluated for toxicity by using rotarod test at in mice 30 min; - indicates no activity at 600 mg/kg.; assay type: organism-based; set-up: dose 600 mg/kg; conditions: in vivo, 0.5 h; how it was run: as §2
# Mus musculus [30] = test: Anticonvulsant activity against MES (maximal electroshock) induced seizure in mice at 4 hr; + indicates activity at 600 mg/kg.; assay type: functional, organism-based; set-up: dose 600 mg/kg; how it was run: as §4
# Mus musculus [31] = test: Anticonvulsant activity against scMet (subcutaneous metrazole) induced seizure in mice at 30 min; + indicates activity at 600 mg/kg.; assay type: functional, organism-based; set-up: dose 600 mg/kg; how it was run: as §6
# Mus musculus [32] = test: Anticonvulsant activity against MES (maximal electroshock) induced seizure in mice at 4 hr; +++ indicates activity at 100 mg/kg.; assay type: functional, organism-based; set-up: dose 100 mg/kg; how it was run: as §3
# Mus musculus [33] = test: Anticonvulsant activity against scMet (subcutaneous metrazole) induced seizure in mice at 30 min; +++ indicates activity at 100 mg/kg.; assay type: functional, organism-based; set-up: dose 100 mg/kg
structure (smiles),measurement,setting,value
CCC1(c2ccccc2)C(=O)NC(=O)NC1=O [PHENOBARBITAL],TD50,Mus musculus [1],69 mg/kg
Nc1ccc(C(=O)NCCc2ccccc2)cc1,Activity,Mus musculus [2],Activity at 300 mg/kg
same,Toxicity,Mus musculus [3],Activity at 600 mg/kg
same,Toxicity,Mus musculus [4],Activity at 600 mg/kg
same,Activity,Mus musculus [5],Activity at 300 mg/kg
same,Activity,Mus musculus [6],Activity at 300 mg/kg
same,Activity,Mus musculus [7],Activity at 300 mg/kg
CC(CNC(=O)c1ccc(N)cc1)c1ccccc1 (configuration not stated),Toxicity,Mus musculus [8],activity at 300 mg/kg
same,Activity,Mus musculus [9],activity at 300 mg/kg
same,Activity,Mus musculus [10],activity at 300 mg/kg
same,Toxicity,Mus musculus [11],activity at 300 mg/kg
same,Activity,Mus musculus [12],activity at 300 mg/kg
same,Activity,Mus musculus [13],activity at 300 mg/kg
Nc1ccc(C(=O)NC2CCCCC2)cc1,PI,[14],1.5
same,Toxicity,Mus musculus [8],activity at 300 mg/kg
same,Activity,Mus musculus [15],Activity at 100 mg/kg
same,Toxicity,Mus musculus [16],activity at 300 mg/kg
same,Activity,Mus musculus [17],Activity at 100 mg/kg
same,Activity,Mus musculus [18],Activity at 100 mg/kg
same,PI,[19],2.8
same,Activity,Mus musculus [20],Not toxic
same,TD50,[21],189 mg/kg
NC(=O)c1ccc(N)cc1,Toxicity,Mus musculus [22],Not toxic
same,Activity,Mus musculus [23],Not toxic
same,Toxicity,Mus musculus [24],Not toxic
same,Activity,Mus musculus [25],Activity at 300 mg/kg
same,Activity,Mus musculus [26],Not toxic
same,Activity,Mus musculus [27],Not toxic
CC(Cc1ccccc1)NC(=O)c1ccc(N)cc1 (configuration not stated),Toxicity,Mus musculus [28],Not toxic
same,Toxicity,Mus musculus [29],Not toxic
same,Activity,Mus musculus [10],activity at 600 mg/kg
same,Activity,Mus musculus [30],activity at 600 mg/kg
same,Activity,Mus musculus [31],activity at 600 mg/kg
same,Activity,Mus musculus [20],Not toxic
CC(NC(=O)c1ccc(N)cc1)c1ccccc1 (configuration not stated),PI,[14],4.1
same,Toxicity,Mus musculus [8],activity at 300 mg/kg
same,Activity,Mus musculus [32],activity at 100 mg/kg
same,TD50,Mus musculus [1],171 mg/kg
same,Activity,Mus musculus [33],activity at 100 mg/kg
same,Toxicity,Mus musculus [11],activity at 300 mg/kg
same,PI,[19],9.5
same,Activity,Mus musculus [13],activity at 100 mg/kg

# From ChEMBL document CHEMBL1122671, “Anticonvulsant activity of some 4-aminobenzamides” (J Med Chem, 1984)
